In ChEMBL document CHEMBL1122897, “Tetracyclic pyridazines as potential psychopharmacological agents” (J Med Chem, 1985) one finds Inhibition, EC50 and ED50 data, which are given here for 9 compounds.

Type in all cases: functional
For test [1], the system named is Mus musculus. Description: Ability to inhibit the uptake of Serotonin into mouse cortical slices 1 hour after intraperitoneal injection ex vivo at a dose of >128. An outline of the steps:
(§1)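 Ex vivo: white mice (18–22 g), four per dose, given test drug intraperitoneally; 1 h later cerebral cortical plus striatal slices incubated 5 min with 0.2 nmol [3H]NE and 0.2 nmol [14C]-5-HT, pargyline, glucose in Krebs-Henseleit buffer pH 7.4 under O2/6.5% CO2. Dual-channel scintillation counting of dissolved slices; active uptake defined as cocaine (3 × 10^-4 M)-inhibitable.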

The species entered for test [2] is Mus musculus. Put plainly: In vitro activity for the ability to inhibit the uptake of Norepinephrine into mouse cortical slices; value ranges from 2.2-5.5. An outline of the steps: (§2)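 Slices (60 mg cortical, 20 mg striatal) from untreated white mice (18–22 g) incubated with test compound, 0.2 nmol [3H]NE and 0.2 nmol [14C]-5-HT simultaneously, 0.48 μmol pargyline, 11 μmol glucose in 2.0 mL Krebs-Henseleit pH 7.4, 5 min under O2 with 6.5% CO2. 3H and 14C counted separately by liquid scintillation; active uptake = portion blocked by 3 × 10^-4 M cocaine.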

The species entered for test [3] is Mus musculus. Description: In vitro activity for the ability to inhibit the uptake of Serotonin into mouse cortical slices; value ranges from 2.6-6.7. Summed up:
as §2

The subject of test [4] is Mus musculus. Put plainly: Ability to inhibit the uptake of Norepinephrine into mouse cortical slices 1 hour after intraperitoneal injection ex vivo at a dose of >128. An outline of the steps: as §1
The species entered for test [5] is Mus musculus. Description: In vitro activity for the ability to inhibit the uptake of Serotonin into mouse cortical slices; value ranges from 0.8-3.0. An outline of the steps:
as §2

The test system of test [6] is Mus musculus. Description: Ability to inhibit the uptake of Norepinephrine into mouse cortical slices 1 hour after intraperitoneal injection ex vivo; value ranges from […]. To be noted: ip. An outline of the steps:
as §1

Test [7] deals with Mus musculus. Put plainly: Ability to inhibit the uptake of Serotonin into mouse cortical slices 1 hour after intraperitoneal injection ex vivo value ranges from 27-224. The note with it: ip. An outline of the steps:
as §1

For test [8], the species on record is Mus musculus. Put plainly: In vitro activity for the ability to inhibit the uptake of Norepinephrine into mouse cortical slices; value ranges from 1.1-4.4. Summed up:
as §2

In test [9] the test system is Mus musculus. Put plainly: Ability to inhibit the uptake of Norepinephrine into mouse cortical slices 1 hour after intraperitoneal injection ex vivo at a dose of 102. Summed up:
as §1

The species entered for test [10] is Mus musculus. Put plainly: In vitro activity for the ability to inhibit the uptake of Norepinephrine into mouse cortical slices at a dose of >25. Summed up:
as §2

Test [11] is filed under the species Mus musculus. Description: In vitro activity for the ability to inhibit the uptake of Serotonin into mouse cortical slices; value ranges from 0.3-1.0. Summed up:
as §2

For test [12], the system named is Mus musculus. Put plainly: Ability to inhibit the uptake of Serotonin into mouse cortical slices 1 hour after intraperitoneal injection ex vivo at concentration of 102 uM/Kg. An outline of the steps:
as §1

Test [13] concerns Mus musculus. Description: Ability to inhibit the uptake of Serotonin into mouse cortical slices 1 hour after intraperitoneal injection ex vivo at a dose > 106. An outline of the steps: as §1
For test [14], the species on record is Mus musculus. Put plainly: In vitro activity for the ability to inhibit the uptake of Norepinephrine into mouse cortical slices Value ranges from […]. An outline of the steps:
as §2

Test [15] relates to Mus musculus. Put plainly: Ability to inhibit the uptake of Norepinephrine into mouse cortical slices 1 hour after intraperitoneal injection ex vivo at a dose of >106. Summed up:
as §1

The species named for test [16] is Mus musculus. Description: In vitro activity for the ability to inhibit the uptake of Serotonin into mouse cortical slices at a dose of 27. Summed up:
as §2

The species entered for test [17] is Mus musculus. Description: In vitro activity for the ability to inhibit the uptake of Serotonin into mouse cortical slices; value ranges from […]. An outline of the steps:
as §2

Test [18] deals with Mus musculus. Description: Ability to inhibit the uptake of Serotonin into mouse cortical slices 1 hour after intraperitoneal injection ex vivo at a dose of >117. An outline of the steps:
as §1

Test [19] relates to Mus musculus. Put plainly: Ability to inhibit the uptake of Norepinephrine into mouse cortical slices 1 hour after intraperitoneal injection ex vivo at a dose of >117. An outline of the steps:
as §1

The species entered for test [20] is Mus musculus. Description: In vitro activity for the ability to inhibit the uptake of Norepinephrine into mouse cortical slices; value ranges from 2.3-7.0. An outline of the steps: as §2
For test [21], the system named is Mus musculus. Put plainly: Ability to inhibit the uptake of Serotonin into mouse cortical slices 1 hour after intraperitoneal injection ex vivo. The note with it: ip. Summed up: as §1
The species entered for test [22] is Mus musculus. Put plainly: In vitro activity for the ability to inhibit the uptake of Norepinephrine into mouse cortical slices; value ranges from 0.2-1.0. An outline of the steps: as §2
In test [23] the test system is Mus musculus. Description: Ability to inhibit the uptake of Norepinephrine into mouse cortical slices 1 hour after intraperitoneal injection ex vivo; value ranges from 11-23. To be noted: ip. Summed up: as §1
Test [24] is filed under the species Mus musculus. Put plainly: In vitro activity for the ability to inhibit the uptake of Serotonin into mouse cortical slices; value ranges from 2.0-6.4. An outline of the steps:
as §2

The species named for test [25] is Mus musculus. Put plainly: (§3) In vitro activity for the ability to inhibit the uptake of Norepinephrine into mouse cortical slices. To be noted: read-out: ED50 (the source's name). An outline of the steps:
(§4)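 Slices from untreated white mice (18–22 g), four animals per dose: 60 mg cortical plus 20 mg striatal, with test compound in the bath. Simultaneous uptake of [3H]NE and [14C]-5-HT (0.2 nmol each), with 0.48 μmol pargyline and 11 μmol glucose in 2.0 mL Krebs-Henseleit buffer, pH 7.4. Incubation 5 min under O2/6.5% CO2. Separate 3H and 14C channels; active uptake is the portion inhibited by 3 × 10^-4 M cocaine.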

Test [26] deals with Mus musculus. Put plainly: Ability to inhibit the uptake of Norepinephrine into mouse cortical slices 1 hour after intraperitoneal injection ex vivo. The note with it: ip.
The species named for test [27] is Mus musculus. Put plainly: (§5) In vitro activity for the ability to inhibit the uptake of Serotonin into mouse cortical slices. The note with it: read-out: ED50 (the source's name). Summed up:
as §4

The species entered for test [28] is Mus musculus. The test is described as §3. An outline of the steps: as §2
The species named for test [29] is Mus musculus. The description is as §5. Summed up:
as §2

A word on the Inhibition: it is the change of the read-out against control, counted positive when it falls. A low value points to a response near the control. With `CN(C)CCc1nnc2ccccc2c1-c1cccc(Cl)c1`, the Inhibition is reported as 42% in test [1] and 49% in test [4]. Also, the EC50 turned out to be 3.5 µM in test [2] and 4.2 µM in [3].
In general, ED50 refers to the dose that gives a 50% effect, or the effect in half of the subjects. Lower therefore signals greater potency. As for `CN(C)CC/C=C1\c2ccccc2CCc2cccc(N)c21`, the EC50 worked out at 1.6 µM in test [5] and 2.2 µM in [8]. Also, the ED50 came out at 15 µmol/kg in test [6] and 55 µmol/kg in test [7].
Turning to `CN(C)CC/C=C(\c1cccc(Cl)c1)c1ccccc1N`, the values for the Inhibition in test [9], in test [10] and in [12] were 33%, 37% and 55%, respectively. The compound also registered an EC50 in [11] of 0.5 µM.
As for `CN(C)CCc1nnc2cccc3c2c1-c1ccccc1CC3`, the figures for the Inhibition in test [13], in [15] and in test [16] were 11%, 13% and 46%, respectively. For the same compound, the EC50 in test [14] came out at 6.6 µM.
With `CN(C)CCc1nnc2cccc3c2c1-c1cc(Cl)ccc1S3`, the EC50 in test [17] was determined as 7.3 µM; in test [20] it was 3.8 µM. Also, the values for the Inhibition in test [18] and in test [19] were 16% and 27%, respectively.
Consider `CN(C)CC/C=C1\c2cc(Cl)ccc2Sc2cccc(N)c21`, for which the results for the ED50 in [21] and in test [23] were above 99 µmol/kg and 16 µmol/kg, respectively. The EC50 turned out to be 0.7 µM in test [22] and 3.5 µM in test [24].
For the compound `CN(C)CCC=C1c2ccccc2CCc2ccccc21` [AMITRIPTYLINE], the ED50 is above 144 µmol/kg in test [21] and 144 µmol/kg in test [26]. Further, the EC50 amounted to 5.4 µM in test [25] and 2.9 µM in [27].
In test [21], `CNCCCN1c2ccccc2CCc2ccccc21` [DESIPRAMINE] yielded an ED50 above 132 µmol/kg. The values for the EC50 in test [28] and in test [29] were 0.07 µM and 12 µM, respectively.
Turning to `CN(C)CCCN1c2ccccc2CCc2ccccc21` [IMIPRAMINE], the figures for the ED50 in test [21] and in test [26] were 126 µmol/kg and 63 µmol/kg, respectively. Further, the values for the EC50 in test [28] and in test [29] were 1.3 µM and 0.3 µM, respectively.
